Assay outcomes: PubChem BioAssay, several laboratories
ABCG2 inh – ABCG2 efflux pump inhibitors, primary screen, multiplex with ABCB1, IgMXP3 cells, flow cytometry | Broad substrate specificity ATP-binding cassette transporter ABCG2 (Homo sapiens), Q9UNQ0 | JC-1 efflux | inhibition, % at 6.6 µM | actives 0.1% (n = 190,000);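 active = inhibition above 80%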
Target sequence (Q9UNQ0 whole entry, looked up): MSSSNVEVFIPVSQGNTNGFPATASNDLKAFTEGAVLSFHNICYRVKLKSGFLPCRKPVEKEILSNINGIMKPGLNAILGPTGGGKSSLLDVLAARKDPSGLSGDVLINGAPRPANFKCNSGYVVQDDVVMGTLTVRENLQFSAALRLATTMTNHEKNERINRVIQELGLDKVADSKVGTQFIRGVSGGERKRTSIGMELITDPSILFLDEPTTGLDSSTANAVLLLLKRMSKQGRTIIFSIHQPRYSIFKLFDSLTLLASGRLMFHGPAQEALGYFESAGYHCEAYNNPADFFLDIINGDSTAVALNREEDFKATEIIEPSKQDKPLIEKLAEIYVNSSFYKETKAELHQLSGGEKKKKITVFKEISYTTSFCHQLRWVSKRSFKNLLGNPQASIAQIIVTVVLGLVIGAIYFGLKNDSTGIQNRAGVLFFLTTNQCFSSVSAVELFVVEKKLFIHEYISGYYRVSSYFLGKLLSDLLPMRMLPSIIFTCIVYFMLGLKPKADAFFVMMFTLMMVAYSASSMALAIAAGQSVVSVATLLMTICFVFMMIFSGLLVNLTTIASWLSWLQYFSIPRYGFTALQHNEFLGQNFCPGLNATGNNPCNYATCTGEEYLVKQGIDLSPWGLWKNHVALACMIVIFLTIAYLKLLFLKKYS
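Test system: IgMXP3 cells (ABCG2) mixed with DDAO far-red-labelled CCRF-Adr cells (ABCB1). Reagent: JC-1 transporter substrate. Compound dosing: single test compound dose, 6.6 µM final. Times: 10 min compound exposure, 25 °C. Detection: flow cytometry of retained JC-1 fluorescence. Read-out basis: efflux inhibition in percent versus controls. Controls: nicardipine and DMSO wells.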
PKD1 inh – inhibitors of human PKD1 kinase, biochemical, fluorescence polarization. actives 0.056% (n = 200,000). PKD1 kinase fluorescence polarization assay. inhibition, % (concentration not given with the values). Serine/threonine-protein kinase D1 (Homo sapiens), Q15139. AID 797, 2007
Lmaj promast – Leishmania major promastigote growth inhibition, primary screen; inhibition, % at 10 µM; actives 9% (n = 200,000); Leishmania major promastigotes, resazurin fluorescence viability; AID 1063, 2008;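 note: promastigotes grown with compound for 44 hours at 28 °C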
GSH bead fluor – compound fluorescence on glutathione beads, profiling panel, artefact control, biophysical, 488/530 nm, flow cytometry. GSH beads flow cytometry, compound fluorescence 488/530 nm; stronger effect = higher value. fluorescence (KMESF) at 10 µM. actives 0.25% (n = 190,000); in the data active = fluorescence above about 89;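 note: glutathione beads carrying GST-tagged Bcl family fusion proteins plus one bare bead set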
ABCB1 inh – ABCB1 efflux pump inhibitors, primary screen, cell-based, multiplex, flow cytometry, ABCG2 counter-screen | ATP-dependent translocase ABCB1 (Homo sapiens), P08183 | CCRF-Adr cells, JC-1 efflux | inhibition, % at 6.6 µM | actives 0.067% (n = 190,000) | AID 1326, 2008; in the data active = inhibition above about 40%;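 note: higher value means more JC-1 retained so stronger ABCB1 efflux block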
Avidin bead fluor – green autofluorescence of compounds with avidin beads – biophysical, 488/530 nm, flow cytometry, artefact control, profiling panel. actives 0.38% (n = 220,000). compound fluorescence 488/530 nm; stronger effect = higher value. fluorescence (KMESF) at 10 µM; in the data active = fluorescence above about 47
Hits are given with their value; . = inactive; / = no result shown. This excerpt belongs to a sample that is enriched for hits. Cut-off read from the data, not from the text of the source, unless noted: active = inhibition above about 50%; inactive = the rest.

SMILES	ABCG2 inh	PKD1 inh	Lmaj promast	GSH bead fluor	ABCB1 inh	Avidin bead fluor
CSc1ccc(CNc2ccc(C)cc2)cc1	.	.	100	.	.	.
CCS(=O)(=O)c1ccc(Sc2nncn2C)c([N+](=O)[O-])c1	.	.	.	.	.	.
COc1cccc(CC2(CO)CCCN(Cc3ccc(CN4CCCCC4)s3)C2)c1 (centres undefined)	.	.	77	.	.	.
COc1ccccc1NS(=O)(=O)c1cccc(NC(=O)NCCCl)c1	/	/	/	/	/	.
CSc1nc(C(=O)N2CCc3c([nH]c4ccccc34)C2c2ccccn2)cs1 (centres undefined)	.	.	.	.	.	.
Cc1cccc(CC(=O)N2CCC(N3CCC(C(=O)N4CCOCC4)CC3)CC2)c1	.	.	.	.	.	.
Cc1ccc(Cn2ccc(NC(=O)c3nc4ncccn4n3)n2)cc1	.	.	51	.	.	.
Cc1cccc(NC(=S)N=Nc2c(O)n(CN3CCOCC3)c3ccccc23)c1C	.	.	96.1	.	.	.
O=C(COc1ccccc1)Nc1cccc(-c2nc3cc4ccccc4cc3[nH]2)c1	.	.	.	.	.	.
COC(=O)c1ccc2c(=O)[nH]c(CSc3nc(C)cs3)nc2c1	.	.	.	.	.	.
COC(=O)c1sc(-c2ccc(C(C)(C)C)cc2)cc1NC(=O)CSCC(=O)O	/	/	/	/	/	.
CCc1ccc(C(C(=O)NC2CCCC2)N(C(=O)/C=C/C(=O)Nc2cc(C)on2)c2ccccc2C)cc1 (centres undefined)	.	.	99	.	/	.
CN1CCCN(S(=O)(=O)c2cccc(Cl)c2Cl)CC1	.	.	72	.	.	.
CN1CCN(C(=S)C(=O)Nc2ccc(Br)cc2)CC1	.	.	.	.	.	.
CCOC(=O)C1=C(O)/C(=C\c2ccc(CNS(=O)(=O)c3ccc(Br)cc3)o2)N=C1C	.	.	66	.	.	.
COc1ccc(Nc2c3c(nc4ccccc24)CCCC3)cc1OC	.	.	88.4	.	.	.
CCn1c(SCC(=O)Nc2ccccc2OC)nc2ccccc2c1=O	.	.	.	.	.	.
CCn1c(O)c(N=NC(=O)Cn2ccc(C(F)(F)F)n2)c2ccccc21	.	.	67.0	.	.	.
Cc1cc(-n2c(C)cc(C(=O)CN3C(=O)NC4(CCCC4)C3=O)c2C)no1	.	.	.	.	.	.
CN1C(=O)/C(=C\C(=O)c2cccs2)c2ccccc21	.	.	100.4	.	.	.
CCc1ccc(C(=O)COC(=O)[C@@H](NC(N)=O)[C@@H](C)CC)cc1	.	.	.	.	.	.
O=C(NCc1ccc(F)cc1)c1cc2sccc2n1Cc1ccc(F)cc1	.	.	.	.	.	.
C/C(=N\NC(N)=S)c1ccccc1	/	/	/	/	/	.
CCCS(=O)(=O)c1nc(S(=O)(=O)c2ccc(C)cc2)c(NCCN2CCOCC2)s1	.	.	.	.	.	.
Cc1cc(N2CCCC2)ccc1/C=N/n1cnnc1	.	.	67	.	.	.
SMILES	ABCG2 inh	PKD1 inh	Lmaj promast	GSH bead fluor	ABCB1 inh	Avidin bead fluor
CCCS(=O)(=O)c1nc(S(=O)(=O)c2ccc(C)cc2)c(NCCCN(C)C)s1	.	.	95	.	.	.
CCCc1cc(=O)[nH]c(SCC(=O)c2ccc(S(=O)(=O)N3CCCC3)cc2)n1	.	.	.	.	.	.
CCn1c2ccccc2c2cc(CN3CCN(S(C)(=O)=O)CC3)ccc21	.	.	67.9	.	.	.
O=C(Nc1ccccc1F)N1CCCC1c1cccnc1 (centres undefined)	/	/	/	/	/	.
Clc1ccc(Nc2ccc(NCc3ccccc3)nn2)cc1	.	.	91	.	.	.
CCOC(=O)CCCCCN(Cc1ccccc1)S(=O)(=O)c1ccc([N+](=O)[O-])cc1	.	.	97.5	.	.	.
c1ccc(-c2ccccc2OCCCCN2CCCCCC2)cc1	.	.	99	.	.	.
O=C(c1ccccc1)c1ccc2nc(-c3ccc(NC(=O)c4ccccc4F)cc3)[nH]c2c1	.	.	61	.	.	.
Cc1cc2cc(C(c3nnnn3Cc3ccco3)N3CCc4ccccc4C3)c(=O)[nH]c2cc1C (centres undefined)	.	.	91	.	.	.
O=C1c2cccc3cccc(c23)C(=O)N1CC1CCN(S(=O)(=O)c2ccc(F)cc2)CC1	.	.	98.2	.	.	.
COc1cc(CCCN2C(=O)C(=O)NC[C@@H]2C(C)O)cc(OC)c1OC (some centres undefined)	/	/	/	/	/	.
C(#Cc1ccccc1)C[N+]1(CC#Cc2cccc3ccccc23)CCCC1	.	.	100	.	.	.
COc1ccccc1/C=N/NC(=O)c1[nH]c(C)c(C(=O)N/N=C/c2ccccc2OC)c1C	.	.	.	.	.	.
O=C(CSc1n[nH]c(-c2ccccc2O)n1)N1CCCc2ccccc21	.	.	75	.	.	.
COc1ccc(CCN2C(=O)c3[nH]nc(-c4ccccc4O)c3C2c2cccc(Cl)c2)cc1 (centres undefined)	.	.	100.5	.	.	.
O=C(C1=NOC(CNc2ncc(C(F)(F)F)cc2Cl)C1)N1CCOCC1 (centres undefined)	.	.	.	.	.	.
O=[N+]([O-])c1cc(S(=O)(=O)C(F)(F)F)ccc1N1CCN(c2ccccc2)CC1	.	.	68	.	/	.
COc1ccc2[nH]c(=O)c(CNC3CCCCC3)cc2c1	.	.	.	.	.	.
O=C(NC1CCCCC1)C(c1cccnc1)N(C(=O)CCl)c1ccccc1Cl (centres undefined)	.	.	68.1	.	.	.
NNC(=O)CCN(Cc1ccco1)S(=O)(=O)c1ccc(Cl)cc1	/	/	/	/	/	.
COc1ccc(NC(=O)CCCn2c(=O)c3sccc3n(Cc3ccccc3C)c2=O)cc1	.	.	89.3	.	.	.
CN1C(C(=O)NCc2cccc(Br)c2)CC2Cn3c(nc4cc5ccccc5cc43)C21 (centres undefined)	/	/	/	/	/	.
CN1/C(=C\C(=O)c2cccnc2)C(C)(C)c2ccccc21	.	.	.	.	.	.
CCCC(=O)N1CCN(c2ccc(NC(=O)c3ccc([N+](=O)[O-])o3)cc2)CC1	.	.	100	.	.	.
CC1CCCC(NC(=O)C2CCCN2S(=O)(=O)c2cccc3nsnc23)C1C (centres undefined)	.	.	.	.	.	.
O=C(c1cc(N2C(=O)C3C4CCC(C4)C3C2=O)ccc1Cl)N1CCN(c2ccccc2F)CC1 (centres undefined)	.	.	75.1	.	/	.
O=C(c1ccco1)N1N=C(c2ccccc2)CC1c1ccc2nccnc2c1 (centres undefined)	/	/	/	/	/	.
Cc1cc(C)c2c(N)c(C(=O)NC3CCCC3)sc2n1	.	.	.	.	.	.
CCOc1ccccc1C1CC(=O)Nc2c1c(=O)n(C)c(=O)n2C (centres undefined)	.	.	.	.	.	.
